In ChEMBL document CHEMBL4152216, “Syntheses and anti-pancreatic cancer activities of rakicidin A analogues” (Eur J Med Chem, 2018):

What was measured:
[1] = target: T1, Aldehyde dehydrogenase, mitochondrial (Homo sapiens) (UniProt P05091); assay: Inhibition of ALDH in human PANC1 cells assessed as aldefluor positive cells at 0.2 uM after 72 hrs in presence of DEAB by aldefluor assay (reference value: 0.455%); format: cell-based; set-up: scale not given: the % may be the effect or the level left
T1 sequence (whole entry): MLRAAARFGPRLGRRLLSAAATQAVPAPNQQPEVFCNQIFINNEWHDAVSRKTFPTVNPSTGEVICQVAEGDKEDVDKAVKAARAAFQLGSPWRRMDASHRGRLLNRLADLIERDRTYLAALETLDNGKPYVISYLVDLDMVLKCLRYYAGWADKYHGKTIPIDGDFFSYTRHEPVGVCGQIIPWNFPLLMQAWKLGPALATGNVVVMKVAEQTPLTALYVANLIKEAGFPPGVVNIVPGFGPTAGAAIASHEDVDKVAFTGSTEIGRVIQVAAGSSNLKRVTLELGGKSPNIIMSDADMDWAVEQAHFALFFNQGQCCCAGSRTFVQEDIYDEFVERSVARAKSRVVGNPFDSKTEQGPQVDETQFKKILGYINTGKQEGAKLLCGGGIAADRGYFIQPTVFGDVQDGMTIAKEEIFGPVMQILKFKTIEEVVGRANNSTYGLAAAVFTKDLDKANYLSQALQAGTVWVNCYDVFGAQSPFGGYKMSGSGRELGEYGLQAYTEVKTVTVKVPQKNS
How it was run: (§1)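 PANC-1 cells were seeded at 5×10^4 cells/well and exposed after 6 h to compound (0.2 µM; ADR 0.5 µM) for 72 h. Living cells were suspended in assay buffer and incubated with Aldefluor substrate for 60 min at 37 °C. A parallel sample received substrate plus the ALDH inhibitor DEAB as negative control. Readout was percentage of ALDH+ cells, mean ± SEM, n = 3.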

PaTu 8988t [2] = assay: Cytotoxicity against human PA-TU-8988T cells after 72 hrs under normoxic condition by MTT assay; format: functional, cell-based
How it was run: (§2)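 PANC-1, PATU8988T and ASPC-1 cells were grown in DMEM with 10% FBS at 37 °C and 5% CO2, then seeded at 4000 cells/well. Compounds were added at various concentrations after 6 h. Normoxic plates stayed at 37 °C, 5% CO2. Hypoxic plates went into a chamber purged 10 min with 5% CO2/1% O2/94% N2, sealed, at 37 °C. After 72 h, MTT was added for 4 h, formazan dissolved in DMSO and read at 570 nm. IC50 is the mean ± SD of three independent experiments.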

ASPC1 [3] = assay: Potency index, ratio of […] for rakicidin A to IC50 for test compound for cytotoxicity against human Aspc-1 cells after 72 hrs under hypoxic condition by MTT assay; format: functional
PANC-1 [4] = assay: Selectivity index, ratio of IC50 against human PANC1 cells under normoxic condition to IC50 for human PANC1 cells under hypoxic condition; format: functional
How it was run: (§3)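 Hypoxic selectivity index is IC50 (normoxia)/IC50 (hypoxia). Both IC50s come from the 72 h MTT assay in the same cell line, run under normoxia (37 °C, 5% CO2) or a sealed 1% O2/5% CO2/94% N2 chamber, each the mean of three independent experiments.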

PANC-1 [5] = assay: Antitumor activity against human PANC1 cells xenografted in zebrafsh yolk assessed as tumor growth inhibition at 0.05 uM after 2 days by fluorescence microscopy; format: functional
How it was run: (§4)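 About 300 PANC-1 cells were microinjected into the yolk of 2 dpf wild-type AB zebrafish, which were held at 35 °C to 3 dpf. Fish were then randomized to 6-well plates, 30 per well, and dosed once with compound at 0.005–50 µM. Gemcitabine 66.7 µM served as positive control and 10% aqueous castor oil as blank. After 2 days at 35 °C, 15 fish per group were imaged by fluorescence microscopy. Inhibition (%) = (1 − S(sample)/S(blank)) × 100, mean ± SEM, n = 15.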

PANC-1 [6] = assay: Antitumor activity against human PANC1 cells xenografted in zebrafsh yolk assessed as tumor growth inhibition at 0.005 uM after 2 days by fluorescence microscopy; format: functional; how it was run: as §4
[7] = target: T1, Aldehyde dehydrogenase, mitochondrial (Homo sapiens); assay: Inhibition of ALDH in human PANC1 cells assessed as aldefluor positive cells at 0.2 uM after 72 hrs by aldefluor assay (reference value: 12.5%); format: cell-based; set-up: scale not given: the % may be the effect or the level left; how it was run: as §1
PANC-1 [8] = assay: Antitumor activity against human PANC1 cells xenografted in zebrafsh yolk assessed as tumor growth inhibition at 5 uM after 2 days by fluorescence microscopy; format: functional; how it was run: as §4
PANC-1 [9] = assay: Inhibition of cancer stem cell population of human PANC1 cells assessed as CD24+/CD44+/ESA+ cell population level at 0.15 uM after 48 hrs by flow cytometric analysis (reference value: 1.7%); format: functional; set-up: scale not given: the % may be the effect or the level left
PANC-1 [10] = assay: Inhibition of tumorsphere formation in human PANC1 cells assessed as reduction in number of tumor spheres at 0.25 uM after 7 days; format: functional
How it was run: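 Tumorsphere formation: single-cell PANC-1 suspensions were plated in ultra-low-attachment wells at 2,000 cells/mL in Complete MammoCult medium, with compound at 0.25 µM. Tumorspheres were counted after 7 days. Three repeats, mean ± SEM.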

ASPC1 [11] = assay: Selectivity index, ratio of IC50 against human Aspc-1 cells under normoxic condition to IC50 for human Aspc-1 cells under hypoxic condition; format: functional; how it was run: as §3
PANC-1 [12] = assay: Antitumor activity against human PANC1 cells xenografted in zebrafsh yolk assessed as tumor growth inhibition at 50 uM after 2 days by fluorescence microscopy; format: functional; how it was run: as §4
PANC-1 [13] = assay: Antitumor activity against human PANC1 cells xenografted in zebrafsh yolk assessed as tumor growth inhibition at 0.5 uM after 2 days by fluorescence microscopy; format: functional; how it was run: as §4
ASPC1 [14] = assay: Cytotoxicity against human Aspc-1 cells after 72 hrs under hypoxic condition by MTT assay; format: functional, cell-based; conditions: ASPC1, 72 h; how it was run: as §2
Danio rerio = assay: Toxicity in zebrafish xenografted with human PANC1 cells at 50 uM after 2 days by fluorescence microscopy; format: organism-based; conditions: 48 h
PANC-1 [15] = assay: Cytotoxicity against human PANC1 cells after 72 hrs under normoxic condition by MTT assay; format: functional, cell-based; conditions: PANC-1, 72 h; how it was run: as §2
PaTu 8988t [16] = assay: Selectivity index, ratio of IC50 against human PA-TU-8988T cells under normoxic condition to IC50 for human PA-TU-8988T cells under hypoxic condition; format: functional; how it was run: as §3
ASPC1 [17] = assay: Cytotoxicity against human Aspc-1 cells after 72 hrs under normoxic condition by MTT assay; format: functional, cell-based; conditions: ASPC1, 72 h; how it was run: as §2
PANC-1 [18] = assay: Antitumor activity against human PANC1 cells xenografted in BALB/c nude mouse assessed as reduction in tumor initiating cell frequency at 0.1 to 0.25 uM measured after 7 days; format: functional
How it was run: (§5)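 PANC-1 cells were treated in vitro with compound (ADR at 0.5 µM) for 48 h, collected, and injected subcutaneously at limiting cell doses into 5-week-old female BALB/c nude mice. Tumor formation rate was scored after 7 days. Tumor-initiating frequency was derived by limiting-dilution analysis with Poisson statistics against vehicle.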

PANC-1 [19] = assay: Cytotoxicity against human PANC1 cells after 72 hrs under hypoxic condition by MTT assay; format: functional, cell-based; conditions: PANC-1, 72 h; how it was run: as §2
PaTu 8988t [20] = assay: Cytotoxicity against human PA-TU-8988T cells after 72 hrs under hypoxic condition by MTT assay; format: functional, cell-based; how it was run: as §2
PANC-1 [21] = assay: Antitumor activity against human PANC1 cells xenografted in zebrafsh yolk assessed as tumor growth inhibition at 66.7 uM after 2 days by fluorescence microscopy; format: functional; how it was run: as §4
PANC-1 [22] = assay: Increase in tumor initiating cell frequency in human PANC1 cells xenografted in BALB/c nude mouse at 0.5 uM measured after 7 days; format: cell-based; conditions: in vivo, 168 h; how it was run: as §5
[23] = target: T1, Aldehyde dehydrogenase, mitochondrial (Homo sapiens); assay: Inhibition of ALDH in human PANC1 cells assessed as aldefluor positive cells at 0.5 uM after 72 hrs by aldefluor assay (reference value: 12.5%); format: cell-based; set-up: scale not given: the % may be the effect or the level left; how it was run: as §1
[24] = target: T1, Aldehyde dehydrogenase, mitochondrial (Homo sapiens); assay: Inhibition of ALDH in human PANC1 cells assessed as aldefluor positive cells at 0.5 uM after 72 hrs in presence of DEAB by aldefluor assay (reference value: 0.455%); format: cell-based; set-up: scale not given: the % may be the effect or the level left; how it was run: as §1

Row | SMILES | IC50 (PaTu 8988t [2]) [nM] | Ratio IC50 (PANC-1 [4]) | TGI (PANC-1 [5]) [%] | TGI (PANC-1 [6]) [%] | TGI (PANC-1 [8]) [%] | Activity (PANC-1 [9]) [%] | Ratio IC50 (ASPC1 [11]) | TGI (PANC-1 [12]) [%] | TGI (PANC-1 [13]) [%] | IC50 (ASPC1 [14]) [nM] | Activity (Danio rerio) | IC50 (PANC-1 [15]) [nM] | Ratio IC50 (PaTu 8988t [16]) | IC50 (ASPC1 [17]) [nM] | IC50 (PANC-1 [19]) [nM] | IC50 (PaTu 8988t [20]) [nM] | also measured
1 | C=C1/C=C/C(=O)N(C)CC(=O)N[C@@H](CC(=O)NC2CC2)C(=O)O[C@@H]([C@H](C)CCCCCCCCCCCCCC)[C@H](C)C(=O)N1 | 200 | 5.25 | 10 | 15 | 22 | 0.5 | 12.27 | 45 | 5 | 22 | Non-Toxic | 130 | 8.3 | 270 | 24 | 24 | Activity [1]: 0.746%; Ratio IC50 (ASPC1 [3]): 4; Activity [7]: 5.84%; fold change (FC) (PANC-1 [10]): 8.7; fold change (FC) (PANC-1 [18]): 19
2 | C=C1/C=C/C(=O)N(C)CC(=O)NCC(=O)O[C@@H]([C@H](C)CCCCCCCCCCCCCC)[C@H](C)C(=O)N1 | 2470 | 7.93 | -2 | 14 | 26 |  | 8.6 | 47 | 6 | 490 | Non-Toxic | 2480 | 5.67 | 4170 | 310 | 440 | 
3 | Nc1ccn([C@@H]2O[C@H](CO)[C@@H](O)C2(F)F)c(=O)n1 [GEMCITABINE] |  | 0.24 |  |  |  | 1.4 |  |  |  |  |  | 400 |  |  | 1700 |  | TGI (PANC-1 [21]): 55%
4 | COc1cccc2c1C(=O)c1c(O)c3c(c(O)c1C2=O)C[C@@](O)(C(=O)CO)C[C@@H]3O[C@H]1C[C@H](N)[C@H](O)[C@H](C)O1.Cl [DOXORUBICIN HYDROCHLORIDE] |  | 0.29 |  |  |  | 8.9 | 0.78 |  |  | 2000 |  | 480 |  | 1600 | 1700 |  | fold change (FC) (PANC-1 [22]): 1.6; Activity [23]: 18.8%; Activity [24]: 0.964%
